This passage reports Activity, ED50 and IC50 results from ChEMBL document CHEMBL3046221, “Asymmetric chloronicotinyl insecticide, 1-[1-(6-chloro-3-pyridyl)ethyl]-2-nitroiminoimidazolidine: preparation, resolution and biological activities toward insects and their nerve preparations” (Biosci Biotechnol Biochem, 2003).

Each structure is given as a SMILES string.

One assay has as its system Periplaneta americana. Briefly: Neuroblocking potency against Periplaneta americana (American cockroach) abdominal central nerve cord assessed as compound concentration at which the frequency first reduced below 10 counts/30 secs […] by electrophysiologt method. The format is functional.
Assay [1] deals with Musca domestica. Briefly: Insecticidal activity against female Musca domestica (house fly) administered through injection into dorsal side of thorax pre-treated with 0.2% w/v NIA and 0.2% w/v PB before compound injection measured 1 hr post dose. The format is functional. A digest of the protocol:
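Female houseflies anesthetized with CO2 were given 1 µl methanol with NIA 0.2% and PB 0.2% (w/v) topically on the abdomen. After 1 h at 25°C, 0.22 µl of compound in 50% aqueous ethanol at various concentrations was injected. Dead or paralyzed flies were counted 1 h later at 25°C, and ED50 (mol/insect) was derived by probit analysis.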

The target in assay [2] is T1, Nicotinic acetylcholine receptor alpha 5 subunit (Musca domestica, UniProt A9XFY4).
T1 sequence (A9XFY4 whole entry): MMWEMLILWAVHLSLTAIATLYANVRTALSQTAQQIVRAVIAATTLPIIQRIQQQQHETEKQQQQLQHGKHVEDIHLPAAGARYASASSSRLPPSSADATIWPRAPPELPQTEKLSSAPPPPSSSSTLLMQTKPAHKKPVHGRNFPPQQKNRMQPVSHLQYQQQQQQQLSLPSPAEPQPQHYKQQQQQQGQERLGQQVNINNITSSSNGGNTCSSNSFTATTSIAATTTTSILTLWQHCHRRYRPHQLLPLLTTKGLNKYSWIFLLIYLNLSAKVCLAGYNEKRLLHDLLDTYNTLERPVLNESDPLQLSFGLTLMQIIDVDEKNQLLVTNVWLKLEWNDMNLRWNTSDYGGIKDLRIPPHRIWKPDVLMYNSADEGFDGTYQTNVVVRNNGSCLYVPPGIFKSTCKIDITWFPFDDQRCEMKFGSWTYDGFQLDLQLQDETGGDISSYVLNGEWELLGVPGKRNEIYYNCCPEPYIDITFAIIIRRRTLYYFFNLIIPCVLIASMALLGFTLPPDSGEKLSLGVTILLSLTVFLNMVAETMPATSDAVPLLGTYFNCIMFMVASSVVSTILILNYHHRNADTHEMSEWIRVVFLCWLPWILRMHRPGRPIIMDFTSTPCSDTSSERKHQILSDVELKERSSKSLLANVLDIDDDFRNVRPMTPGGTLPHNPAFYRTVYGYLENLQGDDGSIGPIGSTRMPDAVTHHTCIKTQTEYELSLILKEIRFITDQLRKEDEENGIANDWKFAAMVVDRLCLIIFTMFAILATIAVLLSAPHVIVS
Put plainly: Displacement of [3HIMI from nicotinic acetylcholine receptor in Musca domestica (house fly) head membranes incubated for 60 min by liquid scintillation counting method. Set-up: species or system Membrane. In a few lines:
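Housefly heads homogenized in pH 7.4 phosphate/sucrose/EDTA buffer; 700 g and 125,000 g spins; pellet resuspended in pH 7.4 phosphate, 50 mM NaCl, 0.1% Triton X-100. Membranes (3 mg/ml protein) preincubated with compound in DMSO 3-5 min at 24°C, then [3H]imidacloprid 10 nM final, 60 min at 24°C. GF/B filtration; IC50 for inhibition of specific binding.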

Assay [3] concerns Musca domestica. Briefly: Insecticidal activity against female Musca domestica (house fly) administered through injection into dorsal side of thorax measured 1 hr post dose. The format is functional.

For `CC(c1ccc(Cl)nc1)N1CCN/C1=N\[N+](=O)[O-]` (racemic) [(R,S)-METHYL-IMIDACLOPRID], the Activity with Periplaneta americana is 15 µM. The ED50 in the assay on Musca domestica [1] was 1.7 fmol; in the assay with Musca domestica [3], 26 fmol. This compound also registered an IC50 in assay [2] of 0.21 µM.
For the compound `Clc1ccc([C@@H]2C[C@H]3CC[C@@H]2N3)cn1` [(+)-EPIBATIDINE], the concentration for half-maximal inhibition (IC50) in assay [2] is 2.79 µM.
The same measure, in the same setting: the same measure for `Clc1ccc([C@H]2C[C@@H]3CC[C@H]2N3)cn1` [(-)-EPIBATIDINE]: 1.34 µM.
Regarding `C[C@H](c1ccc(Cl)nc1)N1CCN/C1=N\[N+](=O)[O-]` [(R)-METHYL-IMIDACLOPRID], in the assay with Periplaneta americana, the Activity stood at 73 µM. The ED50 in the assay with Musca domestica [1] turned out to be 2.3 fmol; in the assay with Musca domestica [3] it was 55 fmol. Further, the concentration for half-maximal inhibition (IC50) in assay [2] amounted to 0.95 µM.
On the same counts, the results for `C[C@@H](c1ccc(Cl)nc1)N1CCN/C1=N\[N+](=O)[O-]` [(S)-METHYL-IMIDACLOPRID] are 5.9 µM, 1.1 fmol, 45 fmol and 0.19 µM.
As for `O=[N+]([O-])/N=C1\NCCN1Cc1ccc(Cl)nc1` [IMIDACLOPRID], the Activity with Periplaneta americana was 2.3 µM. Also, the results for the ED50 in the assay with Musca domestica [1] and in the assay with Musca domestica [3] were 0.26 fmol and 2.2 fmol, respectively.
In assay [2], `CN1CCC[C@H]1c1cccnc1` [NICOTINE] displayed an IC50 of 11.9 µM.
Compound `CN1CCC[C@@H]1c1cccnc1` [R-NICOTINE] returned an IC50 in assay [2] of 422 µM.

A word on the IC50: it is the concentration that inhibits the measured activity by half. A low value points to inhibition by little substance.
